High-throughput results as filed in PubChem.
Sampled rows, rich in hits. Any-hit rate of the full collection: about 1.6%.
SR-BI DiI inh: blocks mouse SR-BI lipid uptake from DiI-HDL. Q61009. ldlA[mSR-BI] CHO cells, DiI-HDL uptake fluorescence, 3 h. inhibition, % at 12.5 µM. 320,000 compounds, 0.96% hits;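 active = mean replicate inhibition of at least 70% and a set share of replicates each scoring 70 or more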
Target sequence (Q61009 whole entry, looked up): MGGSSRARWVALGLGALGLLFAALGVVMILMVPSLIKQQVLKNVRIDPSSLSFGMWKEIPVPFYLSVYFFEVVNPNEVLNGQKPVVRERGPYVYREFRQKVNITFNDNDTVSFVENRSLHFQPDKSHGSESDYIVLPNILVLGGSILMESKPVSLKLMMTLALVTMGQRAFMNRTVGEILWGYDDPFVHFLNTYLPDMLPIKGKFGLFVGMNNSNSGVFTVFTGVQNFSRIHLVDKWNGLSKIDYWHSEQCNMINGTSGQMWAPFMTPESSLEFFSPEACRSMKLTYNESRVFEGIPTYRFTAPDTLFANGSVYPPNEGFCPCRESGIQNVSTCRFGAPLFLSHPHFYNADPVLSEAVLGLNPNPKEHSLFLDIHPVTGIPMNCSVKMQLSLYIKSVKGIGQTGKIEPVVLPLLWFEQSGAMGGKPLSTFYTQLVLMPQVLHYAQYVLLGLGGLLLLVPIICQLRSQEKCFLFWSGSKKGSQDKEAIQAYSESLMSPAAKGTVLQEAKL
SR-BI DiI-HDL act: SR-BI HDL lipid transfer activation | CHO ldlA[mSR-BI] cells, DiI-HDL uptake fluorescence, 3 h; 100 = double the neutral-control signal | activation, % at 12.5 µM | 320,000 compounds, 0.096% hits | AID 504775;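 active = mean replicate activation of at least 60% and every replicate at or above 60%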
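Assay system: CHO ldlA[mSR-BI] cells, LDL receptor-null, SR-BI overexpressing; medium: Ham's F12 with 0.5% BSA, HEPES 25 mM, pH 7.4; also added: DiI-HDL 10 µg/mL; timing: 3 h uptake period with compound, 37 °C; signal: DiI fluorescence, bottom read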
H9c2 TAG inh: triacylglycerol accumulation inhibition. H9c2 cells, Nile Red lipid (TAG) fluorescence; cells loaded with 200 µM oleic acid. 230,000 compounds, 0.66% hits. AID 651582. inhibition, % at 12.5 µM;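 active = pattern-corrected inhibition of lipid staining of at least 50% with the nuclear-stain viability signal not falling by more than 50%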
Bfl-1 A1 inh: inhibitors of the anti-apoptotic protein A1, read as caspase activation. MEF A1-2A-BIM cells, Caspase-Glo 3/7 luminescence, 3 h; percent of clofoctol response, vehicle zero. 330,000 compounds, 0.066% hits. caspase activation, % (test concentration not listed). AID 2462;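 active = over half of replicate activation scores above 10%, or exactly half above 10 with the replicate mean above 10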
Vif imaging: HIV Vif inhibition; HEK293T cells, Vif self-association by quenched fluorescence, imaging, 24 h; inhibition, % at 7.49 µM; 340,000 compounds, 0.35% hits; in the data active = inhibition above about 50%, passing the limit was not always enough
Of the large screens only hits and unclear results are named; the others gave an inactive call.

COc1ccc(C(=O)NNC(=S)NC(=O)c2cccc([N+](=O)[O-])c2)cc1	none
CCS(=O)(=O)c1ncc(Cl)c(C(=O)Nc2ccc(S(=O)(=O)N(C)c3ccccc3)cc2)n1	SR-BI DiI inh 86, Bfl-1 A1 inh 13 (no result: H9c2 TAG inh)
Cc1nc2c(ccc3nc(NC(=O)C(c4ccccc4)c4ccccc4)sc32)s1	none
O=C(Cn1ncc(Cl)c(Cl)c1=O)c1ccc2c(c1)OCCO2	none
CCC1=Nc2cc(C(=O)NCc3ccco3)ccc2Sc2ccc(C)cc21	Vif imaging 57 (no result: H9c2 TAG inh)
C[C@H](CO)N1C[C@H](C)[C@@H](CN(C)S(=O)(=O)c2cccs2)Oc2c(NS(=O)(=O)c3ccccc3)cccc2C1=O	none (no result: H9c2 TAG inh, Vif imaging)
Cc1ccc(S(=O)(=O)N(C)C)cc1NC(=O)Cn1c(CN2CCOCC2)nc2ccccc2c1=O	none
O=C(CSc1ccc(-c2ccncc2)nn1)N1CCN(c2ccccc2)CC1	none
COc1ccc(C(=O)CNc2cccc(F)c2)cc1	none (no result: H9c2 TAG inh)
O=C(COC(=O)c1ccccc1O)Nc1ccc(N2CCOCC2)cc1	none
COc1ccc(/C(C)=N/Nc2ncc(Cl)cc2Cl)c(O)c1	SR-BI DiI inh 106.2 (no result: H9c2 TAG inh, Vif imaging)
Cc1ccc(-c2nnc(-n3ncc(C#N)c3N)c3ccccc23)cc1C	SR-BI DiI inh 78.0
CCOC(=O)c1nc(NNC(=O)c2ccc([N+](=O)[O-])cc2)sc1C	SR-BI DiI inh 90.5
CC(Nc1ccc(Cl)cc1)c1cc(Cl)ccc1O (configuration not stated)	SR-BI DiI-HDL act 373
COc1ccccc1NC(=O)c1ccc2[nH]c(C)c(C)c2c1	SR-BI DiI inh 80.5 (no result: H9c2 TAG inh)
Cc1ccc(S(=O)(=O)NC(=O)Nc2ccc(N(C)C)cc2)cc1	H9c2 TAG inh 60
COC(=O)c1cccc(NC(=O)/C=C/c2cccc([N+](=O)[O-])c2)c1	SR-BI DiI inh 72.8 (no result: H9c2 TAG inh)
COc1ccc(C)cc1Nc1n[n+](-c2ccccc2)c(-c2ccc(N(C)C)cc2)s1	SR-BI DiI inh 73 (no result: H9c2 TAG inh, Vif imaging)
Cc1ccc(S(=O)(=O)c2nc(-c3ccccc3Cl)oc2N(C)C)cc1	none
CC1=CC2=NC(=O)C(c3ccccc3)C(=O)N2C=C1 (configuration not stated)	none (no result: Bfl-1 A1 inh)
CC(C)CN(C(=O)COc1ccc(-c2nnco2)cc1)C1CCS(=O)(=O)C1 (configuration not stated)	none
Brc1ccc2nc(-c3c[nH]c4ccccc34)cn2c1	SR-BI DiI inh 84
COc1ccc(OC)c(NC(=O)COc2cc(O)c3c(c2)OC(C)(C)CC3=O)c1	none (no result: SR-BI DiI inh, SR-BI DiI-HDL act, H9c2 TAG inh, Bfl-1 A1 inh)
N#CC(=Cc1ccccn1)c1nc(-c2ccc(Cl)cc2)cs1	Vif imaging 103 (no result: SR-BI DiI inh, SR-BI DiI-HDL act, Bfl-1 A1 inh)
NS(=O)(=O)c1ccc(N/N=C/c2ccc(C(=O)O)cc2)c([N+](=O)[O-])c1	none
CN1\C(=C/C=C/C=C/C=[N+](C)C)C(C)(C)c2ccccc21	SR-BI DiI-HDL act 182 (no result: Bfl-1 A1 inh)
Cc1ccc(CNC(=O)c2ccc(N3CCC4(CC3)CC(c3ccccc3)=NO4)c(NC(=O)c3cccc(C)c3)c2)cc1	none
O=C(NCc1cccc2[nH]ccc12)C1CCC(=O)N(CCc2ccccc2)C1 (configuration not stated)	SR-BI DiI-HDL act 120 (no result: H9c2 TAG inh)
COc1cc(/C=N/NC(=S)Nc2cccc(S(=O)(=O)N(C)C)c2)ccc1O	SR-BI DiI inh 71.2 (no result: H9c2 TAG inh)
Cn1c(-c2ccsc2)c(-c2cccs2)c2cc(-c3ccc4cc[nH]c4c3)ccc21	SR-BI DiI inh 77
CCSc1nnc(NC(=O)C2CC(=O)N(Cc3ccccc3)C2)s1 (configuration not stated)	none
O=C(NC(=S)NNC(=O)c1ccccc1O)c1cccc([N+](=O)[O-])c1	SR-BI DiI inh 109 (no result: H9c2 TAG inh)
COc1cccc(C(=O)NCCS(=O)(=O)N2CCC(C)CC2)c1	none
Cc1ccc(/C=C/C(=O)O)cc1S(=O)(=O)N1CCCc2ccccc21	none
C/C(=C\C(=O)c1ccccc1)NNC(=O)c1ccc(Cl)cc1	SR-BI DiI inh 91 (no result: H9c2 TAG inh)
S=C(Nc1ccccc1)N1CCn2c(nc3ccccc32)C1	Vif imaging 58
CCCCN(c1ccccc1)S(=O)(=O)c1cccc2cccnc12	none
CC1=C(C(=O)Nc2ccccc2)C2(CCCCC2)C(C#N)=C(SCC(N)=O)N1	none
O=C1C=CC(=O)N1c1ccc(Nc2ccccc2)cc1	none (no result: Bfl-1 A1 inh)
CC(C)Oc1ccc(S(=O)(=O)N2CCOCC2)cc1NC(=O)c1ccc(Cl)c(S(=O)(=O)N2CCOCC2)c1	none (no result: SR-BI DiI inh, SR-BI DiI-HDL act, Bfl-1 A1 inh)
O=C(COc1cccc(Cl)c1)Nc1nc(-c2ccc(S(=O)(=O)N3CCOCC3)cc2)cs1	SR-BI DiI inh 88 (no result: Bfl-1 A1 inh)
COc1ccc(S(=O)(=O)N2CCC(C(=O)NC3CCCC3)CC2)cc1OC	none
Cc1ccc(S(=O)(=O)N2CCN(C(=O)COC(=O)/C=C/c3ccc(F)cc3)CC2)c(C)c1	none
O=C(N/N=C/c1cccn1-c1ccc(O)cc1)c1cccc2ccccc12	SR-BI DiI inh 77 (no result: H9c2 TAG inh)
CC1CN(S(=O)(=O)c2cccc(C(=O)N3CCC(C(N)=O)CC3)c2)CC(C)O1 (configuration not stated)	Vif imaging 53.2
Cc1ccc(C2=NOC(C)(c3nnc(-c4ccncc4)o3)C2)cc1 (configuration not stated)	Vif imaging 135
CC(C)C(NC(=O)c1ccc(F)cc1)C(=O)NCC1CCCO1 (configuration not stated)	none (no result: SR-BI DiI inh, SR-BI DiI-HDL act, Vif imaging)
COc1ccc2nc(NC(=O)CCc3cc(OC)c(OC)c(OC)c3)sc2c1	SR-BI DiI inh 72
Cc1ccc(CSc2sc(C(=O)c3ccccc3)c(N)c2C#N)cc1	none
Cc1ccc2c(c1)c1c3n2CCCNC3CCC1 (configuration not stated)	none
O=C(NC1CCCCC1)C1CC(=O)N(c2cccc([N+](=O)[O-])c2)C1 (configuration not stated)	none
CCOC(=O)/C(C#N)=C/c1cc(C)n(-c2ccc(C)cc2)c1C	Vif imaging 71.3 (no result: H9c2 TAG inh)
Cc1cnc(NC(=O)c2cc3c(C)nn(-c4ccccc4)c3s2)s1	SR-BI DiI inh 76, Vif imaging 53 (no result: H9c2 TAG inh)
CCCCn1c(=N)n(CC(=O)c2ccc(Br)s2)c2ccccc21	H9c2 TAG inh 70 (no result: SR-BI DiI inh, SR-BI DiI-HDL act)
COc1ccc(NC(=O)CCC(=O)N/N=C/c2cn(C)nc2C)cc1	Vif imaging 54
Cc1ccc(C(=O)OCn2ncc(Cl)c(Cl)c2=O)cc1	Vif imaging 50 (no result: H9c2 TAG inh)
Cc1cc(C)cc(Nc2nc3c(S(=O)(=O)c4ccccc4)nnn3c3ccccc23)c1	none
COc1cc(/C=N/NC(=O)c2cccc(NC(=O)c3ccccc3)c2)ccc1O	none (no result: H9c2 TAG inh)
O=C(/C=C/c1ccc(Cl)cc1)N1CCN(CCN2C(=O)c3cccc4cccc(c34)C2=O)CC1	SR-BI DiI inh 78 (no result: Bfl-1 A1 inh)
